This note sets out measurements from ChEMBL document CHEMBL2331327, “Bioactive abietane and ent-kaurane diterpenoids from Isodon tenuifolius” (J Nat Prod, 2013).

The subject of one data set is SW480. Put plainly: Cytotoxicity against human SW480 cells assessed as inhibition of cell viability after 48 hrs by MTT assay. The data set is classed as functional, cell-based. As to conditions: SW480, 48 h. In short, it runs like this: (§1)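 Cells grown in RPMI-1640 or DMEM with 10% FBS, 37 °C, 5% CO2. Adherent lines seeded at 1 × 10^5 cells/mL and allowed 12 h to attach; suspension cells seeded just before dosing. Compounds tested at various concentrations in triplicate for 48 h; cisplatin and paclitaxel as positive controls. MTT added for 4 h at 37 °C, then lysis in 20% SDS−50% DMF and OD read at 595 nm. IC50 by Reed and Muench method.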

The test system of data set [1] is RAW264.7. The data set can be described thus: Inhibition of nitric oxide production in LPS-stimulated mouse RAW264.7 cells measured after 18 hrs by Griess reagent based multilabel plate reader analysis. The data set is classed as functional, cell-based. As to conditions: RAW264.7, 18 h. The method, boiled down:
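RAW264.7 macrophages in RPMI 1640 with 10% FBS at 2 × 10^5 cells/well, preincubated 24 h at 37 °C, 5% CO2. Then 18 h with 1 μg/mL LPS plus serial dilutions of compound (DMSO stock diluted in medium; top concentration 25 μM). Supernatant mixed 1:1 with Griess reagent, 5 min, absorbance at 570 nm, in triplicate. MG-132 as positive control.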
A general note: The Griess reaction detects nitrite, a stable product of nitric oxide.

The test system of the next data set is A549. The data set can be described thus: Cytotoxicity against human A549 cells assessed as inhibition of cell viability after 48 hrs by MTT assay. The data set is classed as functional, cell-based. As to conditions: A549, 48 h. The method, boiled down:
as §1
Background: Tetrazolium assays rely on reduction of a dye to a coloured formazan, in cell work by metabolically active cells.

Another data set deals with HL-60. The data set can be described thus: Cytotoxicity against human HL60 cells assessed as inhibition of cell viability after 48 hrs by MTT assay. Type of data set: functional, cell-based. As to conditions: HL-60, 48 h. The method, boiled down: as §1
The test system of another data set is MCF7. Put plainly: Cytotoxicity against human MCF7 cells assessed as inhibition of cell viability after 48 hrs by MTT assay. The data set is classed as functional, cell-based. As to conditions: MCF7, 48 h. The method, boiled down:
as §1

Data set [2] has as its system RAW264.7. Put plainly: Cytotoxicity against mouse RAW264.7 cells assessed as inhibition of cell viability after 18 hrs by MTS assay. The data set is classed as cell-based. To be noted: raw264.7, 18 h. In short, it runs like this:
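RAW264.7 cells seeded at 2 × 10^5 cells/well and preincubated 24 h, then exposed to compounds (DMSO solutions) at given concentrations for 18 h. MTS added for 4 h and absorbance read at 490 nm. Viability expressed relative to untreated cells as 100%.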

The next data set deals with SMMC-7721. Put plainly: Cytotoxicity against human SMMC7721 cells assessed as inhibition of cell viability after 48 hrs by MTT assay. The data set is classed as functional, cell-based. As to conditions: SMMC-7721, 48 h. The method, boiled down: as §1

Some results are limits rather than exact numbers.

What is called IC50 is the concentration that inhibits the measured activity by half. Take `COC[C@H]1C(=O)[C@]23C[C@H]1C[C@H](OC(C)=O)[C@H]2[C@]1(C)[C@@H](OC(C)=O)C[C@H](O)C(C)(C)[C@H]1C(=O)[C@@H]3O` [TENUIFOLIN M]: the IC50 with SW480 was above 10 µM; with RAW264.7 [1], above 25 µM; in the data set with A549 it was above 10 µM; in the data set on HL-60 it was 4.4 µM; in the data set with MCF7, above 10 µM; in the data set on SMMC-7721, above 10 µM. In the data set on RAW264.7 [2], the Activity entry is listed as “Non-toxic”.
